Experimental data from ChEMBL document CHEMBL5352453, “Hit-to-lead optimization of a 2-aminobenzimidazole series as new candidates for chagas disease” (Eur J Med Chem, 2023).
pIC50: −log10 of the molar value.

Key:
[1] = Selectivity index, ratio of CC50 for cytotoxicity against human MRC5 cells to EC50 for Trypanosoma cruzi Tulahuen CL2 amastigotes expressing beta galactosidase infected in human MRC5 cells; type: toxicity, cell-based; conditions: read-out: Selectivity Index
In short: (§1)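 T. cruzi Tulahuen CL2 β-galactosidase strain grown in MRC-5 cells (MEM, 5% heat-inactivated FCS, 37 °C, 5% CO2). MRC-5 cells (4 x 10^3/well) plus parasites (4 x 10^4/well) exposed 7 days to 4-fold dilutions from 64 µM down; final DMSO <1%. CPRG with Nonidet added, absorbance at 540 nm after 4 h. IC50 calculated against untreated-infected (100%) and non-infected (0%) controls. SI = MRC-5 CC50/IC50.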

[2] = system: Trypanosoma cruzi; assay: Antitrypanosomal activity against Trypanosoma cruzi Tulahuen CL2 amastigotes expressing beta galactosidase infected in human MRC5 cells assessed as reduction in parasite burden using chlorophenol red beta-D-galactopyranoside as substrate and measured after 7 days by spectrophotometric analysis; type: functional, organism-based; conditions: Tulahuen CL2, MRC5, 168 h; in short: as §1
[3] = Metabolic stability in CD1 mouse liver microsomes assessed as intrinsic clearance measured upto 60 mins by LC-MS/MS analysis; type: ADME; conditions: read-out: CLH
In short: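 CD1 mouse liver microsomes at 0.25 mg/mL, compound at 0.5 µM, pH 7.4, 37 °C, started with NADPH. Sampled at 0, 5, 10, 20, 30 and 60 min and quenched with acetonitrile:methanol containing tolbutamide. Measured by LC-MS/MS; CLint (k × 1000/0.25, µL/min/mg) derived by non-linear regression of % remaining over time.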

[4] = system: Trypanosoma cruzi; assay: Antitrypanosomal activity against intracellular Trypanosoma cruzi amastigote infected primary peritoneal mouse macrophages assessed as reduction in infection rate; type: functional
In short: (§2)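 High-content imaging of primary mouse macrophages infected with T. cruzi. Counts both amastigotes per cell and percentage of infected cells. 96 h exposure, with maximal activity scored at 10 µM. IC50 and IC90 against intracellular amastigotes taken from the same 96 h incubation.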

[5] = Passive permeability of the compound at 10 uM at pH 6.5 to 7.4 donor portion/acceptor portion by PAPMA assay; type: ADME; conditions: not told, read-out: permeability
In short: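 PAMPA on pre-coated membranes. Donor holds 10 µM compound in PBS pH 6.5; acceptor holds PBS pH 7.4. Incubated 5 h at 37 °C. Donor, acceptor and initial donor samples quenched and quantified by LC-MS/MS to calculate effective permeability (Pe). Run in triplicate.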

[6] = system: Trypanosoma cruzi; assay: Antitrypanosomal activity against intracellular Trypanosoma cruzi amastigote infected mouse 3T3 cells assessed as reduction in amastigote population measured after 48 hrs
[7] = Cytotoxicity against primary peritoneal mouse macrophages assessed as reduction in cell viability measured after 24 hrs by colorimetric assay; type: toxicity, cell-based, Peritoneal macrophage
[8] = system: Trypanosoma cruzi; assay: Antitrypanosomal activity against intracellular Trypanosoma cruzi amastigote infected primary peritoneal mouse macrophages assessed as reduction in amastigote population; type: functional; set-up: concentration or dose not given beside the values; in short: as §2
[9] = Cytotoxicity against human HepG2 cells assessed as reduction in cell viability measured after 24 hrs by colorimetric assay; type: toxicity, cell-based
[10] = Cytotoxicity against mouse 3T3 cells assessed as reduction in cell viability measured after 24 hrs by colorimetric assay; type: toxicity, cell-based; conditions: NIH3T3 cells
[11] = Kinetic solubility of the compound at pH 7.4 PBS buffer measured after 24 hrs shaken by LC-MS/MS analysis; type: physicochemical; conditions: read-out: Kinetic_solubility
In short: (§3)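 Compounds from 10 mM DMSO stocks diluted in PBS pH 7.4 or pH 2.0 to 250 µM final, 2.5% DMSO, in duplicate. Shaken 24 ± 1 h at 200 rpm, room temperature, then centrifuged to remove precipitate. Supernatant quantified by LC-MS/MS against per-compound calibration at 1–50 µM.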

[12] = system: Trypanosoma cruzi; assay: Antitrypanosomal activity against intracellular Trypanosoma cruzi amastigote infected primary peritoneal mouse macrophages assessed as reduction in amastigote population measured after 96 hrs; type: functional, organism-based; conditions: for pIC50: 96 h; for IC90: time 96 hrs; in short: as §2
[13] = Kinetic solubility of the compound at pH 2 PBS buffer measured after 24 hrs shaken by LC-MS/MS analysis; type: physicochemical; conditions: read-out: Kinetic_solubility; in short: as §3
[14] = Cytotoxicity against rat L6 cells assessed as reduction in cell viability measured after 24 hrs by colorimetric assay; type: toxicity, cell-based
[15] = Cytotoxicity against human MRC5 cells assessed as reduction in cell viability measured after 24 hrs by colorimetric assay; type: toxicity, cell-based

Row | SMILES | selectivity ratio [1] | pIC50 [2] | microsomal CLint [3] [µL/min/mg] | other results
1 | Cn1nc(C(F)(F)F)cc1C(=O)Nc1nc2ccc(C#N)cc2n1CCF | 11 | 5.68 | 39 | 
2 | CC(C)(O)Cn1c(NC(=O)c2ccc(C(F)(F)F)nc2)nc2ccc(C#N)cc21 | 1 | 4.43 | 23 | 
3 | Cn1nccc1C(=O)Nc1nc2cc(F)cnc2n1CC(F)(F)F | 3 | 6.08 | 44 | 
4 | Cn1nccc1C(=O)Nc1nc2cc(CN3CCOCC3)ccc2n1CC(F)(F)F | 5 | 5.08 | 23 | 
5 | Cn1nccc1C(=O)Nc1nc2ccc(C#N)cc2n1CC(F)F | 5 | 5.62 | 383 | 
6 | CC(=O)N1CCC(n2c(NC(=O)c3ccnn3C)nc3ccc(C#N)cc32)CC1 | 1 | 4.19 | 23 | 
7 | Cc1nnn(CC(=O)Nc2nc3ccc(C#N)cc3n2CC(F)(F)F)n1 | > 6 | 4.96 | 25 | 
8 | COc1ccc(C(=O)Nc2nc3ccc(C#N)cc3n2CC(F)(F)F)cn1 | > 28 | 5.64 | 170 | 
9 | O=C(Nc1nc2ccc(F)cc2n1CC(F)(F)F)c1ccc(C(F)(F)F)nc1 | > 2 | 4.38 | 86 | 
10 | CC(C)(C)Cn1c(NC(=O)c2cc(C(F)(F)F)n[nH]2)nc2cc(C#N)cnc21 | 3 | 5.82 | 23 | 
11 | Cn1nccc1C(=O)Nc1nc2ccc(C#N)cc2n1CC(C)(C)O | > 5 | 4.89 | 23 | 
12 | Cn1nccc1C(=O)Nc1nc2cccnc2n1CC(F)(F)F | 2 | 5.41 | 119 | 
13 | Cn1nccc1C(=O)Nc1nc2ccc(C#N)cc2n1CC(F)(F)F | 8 | 5.80 | 20 | 
14 | N#Cc1ccc2nc(NC(=O)c3ccnc(C(F)(F)F)c3)n(CC(F)(F)F)c2c1 | > 231 | 6.55 | 27 | inhibition (INH) [4]: 91%; Papp at 10 µM [5]: 2.3 ×10⁻⁶ cm/s; pIC50 [6]: 5.88; CC50 at 24 h [7]: 4 µM; Activity [8]: 98%; CC50 at 24 h [9]: 2.4 µM; CC50 at 24 h [10]: > 40 µM; solubility kinetic at 24 h [11]: < 1 µM; pIC50 [12]: 6.85; IC90 [12]: 0.31 µM; solubility kinetic at 24 h [13]: < 1 µM; CC50 at 24 h [14]: 50 µM; CC50 at 24 h [15]: > 64 µM
15 | Cn1nccc1C(=O)Nc1nc2ccc(C#N)cc2n1CCF | 2 | 5.08 | 154 | 
16 | Cn1nccc1C(=O)Nc1nc2cc(C#N)cnc2n1CC(C)(C)C | 5 | 6.30 | 31 | 
17 | Cn1nccc1C(=O)Nc1nc2cccnc2n1CC(C)(C)C | 20 | 5.66 | 222 | 
18 | O=C(Nc1nc2cc(F)cnc2n1CC(F)(F)F)c1ccc(C(F)(F)F)nc1 | 6 | 6.82 | 113 | 
19 | O=C(Cn1ccnc1[N+](=O)[O-])NCc1ccccc1 [BENZNIDAZOLE] |  |  |  | inhibition (INH) [4]: 94%; pIC50 [6]: 5.59; Activity [8]: 99%; pIC50 [12]: 5.58; IC90 [12]: 12.6 µM
20 | CC[C@@H]([C@H](C)O)n1ncn(-c2ccc(N3CCN(c4ccc(OC[C@@H]5CO[C@@](Cn6cncn6)(c6ccc(F)cc6F)C5)cc4)CC3)cc2)c1=O [POSACONAZOLE] |  |  |  | inhibition (INH) [4]: 98%; pIC50 [6]: 8.70; Activity [8]: 100%; pIC50 [12]: 9.00; IC90 [12]: 0.002 µM
